SIAE primary: inhibitors of human sialic acid acetylesterase SIAE | SIAE FP-Rh probe binding, fluorescence polarization | inhibition, % at 9.66 µM | 370,000 compounds, 0.69% hits | AID 1053197;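 active means inhibition above a cutoff: mean of compounds within the control limits plus 3 SD of those, cut at about 17% in these data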;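 further: 0% = plate median of compound wells and 100% = probe without SIAE protein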
TCR-CD3 inh: blocks the human TCR-CD3 interaction; inhibition, % at 9.4 µM; TAMRA-labeled TCR probe fluorescence, biochemical; 360,000 compounds, 0.37% hits; in the data active means inhibition above about 19%;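 further: recombinant mutant TCR 2C K166C tagged with TAMRA read by polarization; 0% = receptor in buffer alone and 100% = receptor with positive control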
mABHD4 FP: ABHD4 (mouse) inhibition, primary FP screen. AID 720543. purified mABHD4, FP-Rh probe fluorescence polarization. 370,000 compounds, 0.54% hits. Q8VD66. inhibition, % at 8.92 µM;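 active means inhibition exceeding the mean over every tested compound plus 3 SD, cut at about 30% in these data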;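 further: 0% = plate median of compound wells and 100% = S159A mutant with DMSO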
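Assay system: mouse ABHD4 enzyme, wild type / Also added: fluorescent activity-based probe FP-Rh / Doses: single nominal dose of 8.92 µM, 0.89% DMSO final / Timing: 45 min compound pre-incubation plus 60 min probe step, 25 °C / Signal: FP readout, ex 525 nm / em 598 nm / Control set: S159A mutant/DMSO as 100%, compound-well median as 0%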
PRMT1 FP inh: inhibitors of human PRMT1. recombinant PRMT1, activity-based probe fluorescence polarization. 370,000 compounds, 1.3% hits. AID 652257. Q99873. inhibition, % at 2.79 µM;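 active means inhibition above about 21% made by adding two undisclosed values, limit read from the data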
Target sequence (Q99873 whole entry, looked up): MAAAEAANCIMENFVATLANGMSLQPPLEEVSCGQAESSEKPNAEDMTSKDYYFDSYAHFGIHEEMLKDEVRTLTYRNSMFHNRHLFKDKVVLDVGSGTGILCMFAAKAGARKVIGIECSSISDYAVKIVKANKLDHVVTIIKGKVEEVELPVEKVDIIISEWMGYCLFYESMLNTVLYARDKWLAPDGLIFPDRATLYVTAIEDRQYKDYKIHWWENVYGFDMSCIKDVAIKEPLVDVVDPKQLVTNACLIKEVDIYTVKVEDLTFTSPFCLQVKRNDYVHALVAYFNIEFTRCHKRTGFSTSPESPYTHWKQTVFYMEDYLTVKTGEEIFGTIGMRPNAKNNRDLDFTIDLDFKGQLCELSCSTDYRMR
rCAG RNA binder: binds r(CAG) RNA repeats; r(CAG) RNA repeat, TO-PRO-1 dye displacement fluorescence; inhibition, % at 3 µM; 370,000 compounds, 1.3% hits; AID 651821;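 active means inhibition above the plate cutoff, the mean of all test compounds on that plate plus 3 SD, cut at about 35% in these data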;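 further: 0% = DMSO alone and 100% = 100 µM mitoxantrone as full dye displacement; higher means more dye released from RNA so lower well fluorescence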
HTRA1 inhibitor: HTRA1 (human) protease inhibition. Q92743. recombinant HTRA1, FP-rhodamine activity-based probe, fluorescence polarization. inhibition, % at 5.96 µM. 340,000 compounds, 0.5% hits. AID 504803; in the data active means inhibition above about 36%;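 further: 0% = enzyme with DMSO and 100% = wells lacking enzyme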
* hit, by the source's call. Compounds with a hit are over-represented: about 3.5% of the library has one in this group of screens.

`COc1ccc(N=C2S/C(=C\c3ccc(OCC(=O)O)cc3)C(=O)N2CCc2c[nH]c3ccccc23)cc1` gave SIAE primary -7, TCR-CD3 inh 4, mABHD4 FP -1, PRMT1 FP inh 5, rCAG RNA binder 68* and HTRA1 inhibitor -25.
COc1ccc(-c2sc3ccc(OC)cc3c2C#CCCO)cc1 was read as HTRA1 inhibitor -55.
CCOC(=O)c1cc2n(c1/N=C/N(C)C)-c1ccccc1C2=O was read as SIAE primary 0, TCR-CD3 inh -7, mABHD4 FP 4, PRMT1 FP inh 23*, rCAG RNA binder -1 and HTRA1 inhibitor 5.
COc1ccc(S(=O)(=O)N2CCCCCC2)c2ccccc12 was read as SIAE primary -3, mABHD4 FP -1, PRMT1 FP inh -5 and rCAG RNA binder 1.
`NC(=O)C1CCN(C2=C(Cl)C(=O)c3ccccc3C2=O)CC1` gave SIAE primary -4, TCR-CD3 inh 4, mABHD4 FP 7, PRMT1 FP inh 25*, rCAG RNA binder 4 and HTRA1 inhibitor 10.
Screening COc1cc(NCCCCC(C)N)c2nccc(C)c2c1 (stereo not drawn) returned SIAE primary 9, TCR-CD3 inh 4, mABHD4 FP 19, PRMT1 FP inh 3, rCAG RNA binder 13 and HTRA1 inhibitor 15.
`COc1cccc(N2CCN(CC(=O)NCc3ccc(F)cc3)CC2)c1` gave SIAE primary -1, mABHD4 FP 6, PRMT1 FP inh 3 and rCAG RNA binder 0.
O=C1[C@@H]2CSCN2C(=O)CN1Cc1c(F)cccc1Cl was read as SIAE primary -1, TCR-CD3 inh 2, mABHD4 FP 5, PRMT1 FP inh 1, rCAG RNA binder -2 and HTRA1 inhibitor 6.
COc1ccccc1C(=O)Nc1ccccc1SC(=O)c1ccccc1OC was read as SIAE primary -21, TCR-CD3 inh 1, mABHD4 FP -12, PRMT1 FP inh 52*, rCAG RNA binder 1 and HTRA1 inhibitor -10.
For Cc1cc(=O)oc2c3c(ccc12)OC/C3=N/N the results were SIAE primary -7, TCR-CD3 inh 22*, mABHD4 FP 26, PRMT1 FP inh 14, rCAG RNA binder 41* and HTRA1 inhibitor 13.
Screening COc1ccc(C(c2c(O)ccc3ccccc23)N2CCOCC2)c(OC)c1 (stereo not drawn) returned SIAE primary -14, TCR-CD3 inh 6, mABHD4 FP -30, PRMT1 FP inh 67*, rCAG RNA binder 9 and HTRA1 inhibitor -76.
For COc1ccc(-c2cc(-c3nnc(SCC(=O)Nc4nccs4)n3N)[nH]n2)cc1 the results were SIAE primary -6, mABHD4 FP -4, PRMT1 FP inh -6 and rCAG RNA binder 3.
For COc1ccccc1C1CC(c2cccs2)=Nc2ccccc2S1 (stereo not drawn) the results were SIAE primary 11, TCR-CD3 inh 0, mABHD4 FP 3, PRMT1 FP inh 81*, rCAG RNA binder 2 and HTRA1 inhibitor -14.
Screening NC(=O)CSc1nnc(-c2ccco2)n1-c1ccccc1 returned SIAE primary 1, TCR-CD3 inh 4, mABHD4 FP 1, PRMT1 FP inh -5, rCAG RNA binder -3 and HTRA1 inhibitor 0.
`COC(=O)[C@]12C[C@H](CC(=O)N3CCCCC3)C(=O)N(CCc3ccc(OC)c(OC)c3)C1=C[C@H](C1CCCC1)O[C@@H]2C` gave SIAE primary -1, mABHD4 FP 3, PRMT1 FP inh 4 and rCAG RNA binder 0.
CC(=O)NN1C(=O)/C(=C/c2ccc(Br)o2)SC1=S was read as SIAE primary 5, TCR-CD3 inh 2, mABHD4 FP 16, PRMT1 FP inh 25*, rCAG RNA binder 13 and HTRA1 inhibitor -12.
For O=S(=O)(Nc1nc2ccccc2nc1Cl)c1cccc(C(F)(F)F)c1 the results were SIAE primary 1, TCR-CD3 inh 2, mABHD4 FP -11, PRMT1 FP inh -2, rCAG RNA binder 42* and HTRA1 inhibitor -16.
For COc1ccc(/C=C2/SC(c3ccc(C)cc3)=NC2=O)cc1OC the results were SIAE primary -20, TCR-CD3 inh -7, mABHD4 FP 8, PRMT1 FP inh 24*, rCAG RNA binder 15 and HTRA1 inhibitor -13.
`CCOC(=O)N1CCN(C(=O)C[C@H]2C[C@@]3(C(=O)OC)C(=C[C@H](C(C)C)O[C@@H]3C3CC3)N(CCC3=CCCCC3)C2=O)CC1` gave SIAE primary 1, mABHD4 FP 1, PRMT1 FP inh 0 and rCAG RNA binder 3.
C=CCOC(=O)N1CCN(C(=O)c2ccc3nc(C)n(C4CCCC4)c3c2)CC1 was read as SIAE primary 10, mABHD4 FP 4, PRMT1 FP inh -6 and rCAG RNA binder 1.
Screening Cc1ccc(NC(=O)CC2SC(=O)N(c3ccccc3)C2=O)cc1 (stereo not drawn) returned SIAE primary 5, TCR-CD3 inh -18, mABHD4 FP -4, PRMT1 FP inh 14, rCAG RNA binder 37* and HTRA1 inhibitor 4.
Nc1c(N2CCOCC2)cc(Cl)c2nonc12 was read as SIAE primary 3, TCR-CD3 inh 9, mABHD4 FP 1, PRMT1 FP inh 0, rCAG RNA binder -2 and HTRA1 inhibitor 1.
`N=c1c(C(=O)NC2CCCCC2)cc2c(=O)n3ccccc3nc2n1CCc1ccccc1` gave SIAE primary 92*, TCR-CD3 inh 3, mABHD4 FP 0, PRMT1 FP inh -1, rCAG RNA binder 5 and HTRA1 inhibitor 1.
`C[C@H]1[C@@H](OC(=O)NCc2cccc(C(F)(F)F)c2)CC[C@@]23CCCN2C(=O)CCC[C@@H]13` gave SIAE primary 3, mABHD4 FP -1 and PRMT1 FP inh -6.
For CCCN1CCS(=O)(=O)N(Cc2cn(Cc3ccc(Cl)cc3)nn2)C(C(=O)OC)C1 (stereo not drawn) the results were SIAE primary -2, mABHD4 FP -1, PRMT1 FP inh 0 and rCAG RNA binder -3.
`O[C@H](COc1cc(F)cc(F)c1)CN1CCC(C(O)(c2ccccc2)c2ccccc2)CC1` gave SIAE primary 4, mABHD4 FP 6, PRMT1 FP inh -2 and rCAG RNA binder 2.
COc1cc2ccc(=O)oc2c(O[C@@H]2O[C@H](CO)[C@@H](O)[C@H](O)[C@H]2O)c1O was read as SIAE primary 9, TCR-CD3 inh 6, mABHD4 FP 3, PRMT1 FP inh 0, rCAG RNA binder -1 and HTRA1 inhibitor 3.
O=C(NCCN1C(=O)C2C3C=CC(C3)C2C1=O)c1cc(F)cc(F)c1 (stereo not drawn) was read as SIAE primary -1, mABHD4 FP 0, PRMT1 FP inh 0 and rCAG RNA binder 4.
Screening CC(c1ccccc1)N1CC[C@H]2C=CC[C@@H](C(=O)Nc3ccc(F)c(F)c3)[C@H]2C1=O (stereo partly drawn) returned SIAE primary 10, mABHD4 FP -4 and PRMT1 FP inh -2.

Screens: PubChem BioAssay, The Scripps Research Institute Molecular Screening Center
